Source: PMC6587324 (ChemistryOpen, 2019)
Where two headings read alike, the source gives them in different places.

What was measured:
human integrin αvβ3 = human integrin αvβ3 (Homo sapiens, UniProt P05106+P06756); type: binding; settings: SD
In short: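 Immobilized isolated human αvβ3 integrin incubated with biotinylated vitronectin (1 μg mL−1) plus test compound over 10−5–10−12 M. Bound biotinylated vitronectin measured. IC50 taken as the concentration giving 50 % inhibition of vitronectin binding, calculated from the concentration-response data. Values are mean ± standard deviation of duplicate measurements.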

integrin α5β1 [1] = target: T1, integrin α5β1 (Homo sapiens, UniProt P05556+P08648); assay: Integrin α5β1 binding assay
integrin α5β1 [2] = target: T1, integrin α5β1; settings: read-out: α5β1 IC50; cited from earlier work

Row | Structure (SMILES) | IC50 (human integrin αvβ3) [nM] | other results
1 | COc1ccc(C[C@H]2NC(=O)/C=C/C[C@@H]([C@H](C)[C@@H](OC(=O)CNC(=O)OCc3ccc(NC(=O)[C@H](C)NC(=O)[C@@H](NC(=O)CCc4cn(CCOCCOCCOCCOCC(=O)NCc5ccc(CN6C(=O)[C@H]7CC(=O)N[C@H](C(=O)O)CC(=O)NCC(=O)N[C@@H](CCCNC(=N)N)C(=O)NC[C@H]6C(=O)N7)cc5)nn4)C(C)C)cc3)[C@@H](Cl)c3ccccc3)OC(=O)[C@H](CC(C)C)OC(=O)C(C)(C)CNC2=O)cc1Cl [compound 11, cyclo[DKP‐isoDGR]‐PEG4‐Val−Ala‐PABC‐Cry‐55gly] | 5.5 ± 2.8 | 
2 | COc1ccc(C[C@H]2NC(=O)/C=C/C[C@@H]([C@H](C)[C@@H](OC(=O)CNC(=O)CCc3cn(CCOCCOCCOCCOCC(=O)NCc4ccc(CN5C(=O)[C@H]6CC(=O)N[C@H](C(=O)O)CC(=O)NCC(=O)N[C@@H](CCCNC(=N)N)C(=O)NC[C@H]5C(=O)N6)cc4)nn3)[C@@H](Cl)c3ccccc3)OC(=O)[C@H](CC(C)C)OC(=O)C(C)(C)CNC2=O)cc1Cl [compound 14, cyclo[DKP‐isoDGR]‐PEG4‐uncl‐Cry‐55gly] | 10.2 ± 0.4 | 
3 | N=C(N)NCCC[C@@H]1NC(=O)CNC(=O)C[C@@H](C(=O)O)NC(=O)C[C@H]2NC(=O)[C@H](CNC1=O)N(Cc1ccccc1)C2=O [compound 3, cyclo[DKP‐isoDGR]] |  | IC50 (integrin α5β1 [1]): 1070 nM
4 | COc1ccc(C[C@H]2NC(=O)/C=C/C[C@@H]([C@H](C)[C@@H](OC(=O)CNC(=O)OCc3ccc(NC(=O)[C@H](C)NC(=O)[C@@H](NC(=O)CCc4cn(CCOCCOCCOCCOCC(=O)NCc5ccc(CN6C(=O)[C@H]7CC(=O)N[C@@H](CCCNC(=N)N)C(=O)NCC(=O)N[C@@H](CC(=O)O)C(=O)NC[C@H]6C(=O)N7)cc5)nn4)C(C)C)cc3)[C@@H](Cl)c3ccccc3)OC(=O)[C@H](CC(C)C)OC(=O)C(C)(C)CNC2=O)cc1Cl [compound 10, cyclo[DKP‐RGD]‐PEG4‐Val−Ala‐PABC‐Cry‐55gly] | 7.2 ± 1.5 | 
5 | N=C(N)NCCC[C@@H]1NC(=O)C[C@H]2NC(=O)[C@H](CNC(=O)[C@H](CC(=O)O)NC(=O)CNC1=O)N(Cc1ccccc1)C2=O [compound 1, cyclo[DKP‐RGD]] |  | IC50 (integrin α5β1 [2]): 532 nM
6 | COc1ccc(C[C@H]2NC(=O)/C=C/C[C@@H]([C@H](C)[C@@H](OC(=O)CNC(=O)CCc3cn(CCOCCOCCOCCOCC(=O)NCc4ccc(CN5C(=O)[C@H]6CC(=O)N[C@@H](CCCNC(=N)N)C(=O)NCC(=O)N[C@@H](CC(=O)O)C(=O)NC[C@H]5C(=O)N6)cc4)nn3)[C@@H](Cl)c3ccccc3)OC(=O)[C@H](CC(C)C)OC(=O)C(C)(C)CNC2=O)cc1Cl [compound 13, cyclo[DKP‐RGD]‐PEG4‐uncl‐Cry‐55gly] | 24.1 ± 1 | 
